Reference: ChEMBL document CHEMBL1141169, “Discovery of 5-arylsulfonamido-3-(pyrrolidin-2-ylmethyl)-1H-indole derivatives as potent, selective 5-HT6 receptor agonists and antagonists” (J Med Chem, 2005)

Tests used:
[1] = molecular target: T1, 5-hydroxytryptamine receptor 2A (Homo sapiens, UniProt P28223); test: Percentage inhibition of [125I]DOI binding to human 5-hydroxytryptamine 2A receptor expressed in CHO cells at 1000 nM; format: cell-based
[2] = molecular target: T2, 5-hydroxytryptamine receptor 6 (Homo sapiens, UniProt P50406); test: Maximum percentage agonism of cAMP production in HeLa cells expressing human 5-hydroxytryptamine 6 receptor; format: functional, cell-based
How it was run: (§1)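 cAMP production read out across a range of ligand concentrations in HeLa cells stably transfected with the human 5-HT6 receptor, ligand given alone as agonist. EC50 and Emax each determined in triplicate.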

[3] = molecular target: T2, 5-hydroxytryptamine receptor 6; test: Percentage inhibition of [3H]LSD binding to human 5-hydroxytryptamine 6 receptor expressed in HeLa cells at 1000 nM; format: cell-based
How it was run: (§2)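 Competition binding against [3H]-LSD on cloned human 5-HT6 receptors stably expressed in HeLa cells. Ki determined in triplicate; single-point lines are % inhibition at 1000 nM.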

[4] = molecular target: 5-hydroxytryptamine receptor 1D (Homo sapiens, UniProt P28221); test: Inhibition of [3H]-8-OH-DPAT binding to human 5-hydroxytryptamine 1D receptor expressed in CHO cells; format: cell-based
D(4) dopamine receptor = molecular target: T3, D(4) dopamine receptor (Homo sapiens, UniProt P21917); test: Inhibition of [3H]spiperone binding to human dopamine receptor D4 expressed in CHO-K1 cells; format: cell-based
T3 sequence (P21917 whole entry): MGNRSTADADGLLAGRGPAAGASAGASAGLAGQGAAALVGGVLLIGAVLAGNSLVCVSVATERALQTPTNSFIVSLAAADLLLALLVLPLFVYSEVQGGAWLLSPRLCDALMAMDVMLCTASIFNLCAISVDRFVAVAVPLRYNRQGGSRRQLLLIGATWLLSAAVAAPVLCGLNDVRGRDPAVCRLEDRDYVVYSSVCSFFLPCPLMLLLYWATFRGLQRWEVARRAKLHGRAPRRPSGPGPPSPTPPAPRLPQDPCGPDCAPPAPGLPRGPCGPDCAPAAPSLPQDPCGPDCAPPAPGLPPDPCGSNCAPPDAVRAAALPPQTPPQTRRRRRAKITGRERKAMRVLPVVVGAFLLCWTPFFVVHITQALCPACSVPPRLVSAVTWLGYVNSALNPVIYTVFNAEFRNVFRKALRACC
How it was run: (§3)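 Radioligands: 5-HT1A, 8-hydroxy-[3H]-DPAT; 5-HT2C, [3H]-5-HT; 5-HT2A, [125I]DOI; D2, D3 and D4, [3H]spiperone. Ki determined in triplicate, or n = 1 where footnoted.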

[5] = molecular target: T4, 5-hydroxytryptamine receptor 2C (Homo sapiens, UniProt P28335); test: Inhibition of [3H]5-HT binding to human 5-hydroxytryptamine 2C receptor expressed in CHO cells; format: cell-based; how it was run: as §3
T4 sequence (P28335 whole entry): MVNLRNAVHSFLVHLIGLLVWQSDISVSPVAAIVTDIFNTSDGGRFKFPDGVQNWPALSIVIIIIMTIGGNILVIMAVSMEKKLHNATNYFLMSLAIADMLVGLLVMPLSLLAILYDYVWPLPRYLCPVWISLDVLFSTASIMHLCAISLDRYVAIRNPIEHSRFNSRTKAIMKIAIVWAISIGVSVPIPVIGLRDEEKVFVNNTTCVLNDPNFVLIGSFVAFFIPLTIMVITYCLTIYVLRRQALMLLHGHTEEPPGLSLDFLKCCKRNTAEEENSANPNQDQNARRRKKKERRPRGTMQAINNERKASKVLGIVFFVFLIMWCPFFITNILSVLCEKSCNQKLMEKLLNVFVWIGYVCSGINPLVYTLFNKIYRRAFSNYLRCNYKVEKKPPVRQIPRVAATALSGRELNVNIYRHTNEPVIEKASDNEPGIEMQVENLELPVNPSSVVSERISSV

D(2) dopamine receptor = D(2) dopamine receptor (Homo sapiens, UniProt P14416); test: Inhibition of [3H]spiperone binding to human dopamine receptor D2 expressed in CHO-K1 cells; format: cell-based; how it was run: as §3
[6] = molecular target: T5, 5-hydroxytryptamine receptor 1F (Homo sapiens, UniProt P30939); test: Inhibition of [3H]8-OH-DPAT binding to human 5-hydroxytryptamine 1F receptor expressed in CHO cells; format: cell-based
T5 sequence (P30939 whole entry): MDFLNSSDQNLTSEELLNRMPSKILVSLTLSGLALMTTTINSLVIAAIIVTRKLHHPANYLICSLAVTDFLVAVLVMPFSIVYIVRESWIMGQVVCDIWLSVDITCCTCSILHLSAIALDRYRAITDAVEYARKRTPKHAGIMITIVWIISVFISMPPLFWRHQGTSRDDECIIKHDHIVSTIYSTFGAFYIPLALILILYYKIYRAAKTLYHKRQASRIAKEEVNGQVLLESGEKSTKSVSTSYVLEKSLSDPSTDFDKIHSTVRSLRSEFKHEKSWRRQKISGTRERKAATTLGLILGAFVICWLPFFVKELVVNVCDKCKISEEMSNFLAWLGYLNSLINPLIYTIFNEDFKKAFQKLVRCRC

[7] = molecular target: T1, 5-hydroxytryptamine receptor 2A; test: Inhibition of [125I]DOI binding to human 5-hydroxytryptamine 2A receptor expressed in CHO cells; format: cell-based; how it was run: as §3
[8] = molecular target: T6, 5-hydroxytryptamine receptor 1A (Homo sapiens, UniProt P08908); test: Inhibition of [3H]8-OH-DPAT binding to human 5-hydroxytryptamine 1A receptor expressed in CHO cells; format: cell-based; how it was run: as §3
T6 sequence (P08908 whole entry): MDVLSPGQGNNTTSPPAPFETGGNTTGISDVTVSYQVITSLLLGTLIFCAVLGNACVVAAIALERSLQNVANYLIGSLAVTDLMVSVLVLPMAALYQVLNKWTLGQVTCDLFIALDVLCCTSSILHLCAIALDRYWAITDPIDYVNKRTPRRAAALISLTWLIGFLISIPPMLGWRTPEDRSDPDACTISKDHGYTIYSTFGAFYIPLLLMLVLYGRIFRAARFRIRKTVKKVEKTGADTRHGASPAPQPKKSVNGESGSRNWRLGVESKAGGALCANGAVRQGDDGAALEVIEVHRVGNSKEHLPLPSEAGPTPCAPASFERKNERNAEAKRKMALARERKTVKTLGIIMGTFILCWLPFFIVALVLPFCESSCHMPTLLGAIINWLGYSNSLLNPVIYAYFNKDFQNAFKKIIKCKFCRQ

D(3) dopamine receptor = D(3) dopamine receptor (Homo sapiens, UniProt P35462); test: Inhibition of [3H]spiperone binding to human dopamine receptor D3 expressed in CHO-K1 cells; format: cell-based; how it was run: as §3
[9] = molecular target: T2, 5-hydroxytryptamine receptor 6; test: Inhibition of [3H]LSD binding to human 5-hydroxytryptamine 6 receptor expressed in HeLa cells; format: cell-based; how it was run: as §2
[10] = molecular target: 5-hydroxytryptamine receptor 7 (Homo sapiens, UniProt P34969); test: Inhibition of [3H]-LSD binding to 5-hydroxytryptamine 7 receptor expressed in CHO cells; format: cell-based
How it was run: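 Displacement of [3H]-LSD from human 5-HT7 receptor clone stably expressed in CHO cells. Ki in triplicate, or n = 1 where footnoted.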

[11] = molecular target: T2, 5-hydroxytryptamine receptor 6; test: Effective agonist concentration in cAMP release assay in HeLa cells expressing human 5-hydroxytryptamine 6 receptor; format: functional, cell-based; how it was run: as §1
[12] = molecular target: T2, 5-hydroxytryptamine receptor 6; details: HeLa

T1 sequence (P28223 whole entry): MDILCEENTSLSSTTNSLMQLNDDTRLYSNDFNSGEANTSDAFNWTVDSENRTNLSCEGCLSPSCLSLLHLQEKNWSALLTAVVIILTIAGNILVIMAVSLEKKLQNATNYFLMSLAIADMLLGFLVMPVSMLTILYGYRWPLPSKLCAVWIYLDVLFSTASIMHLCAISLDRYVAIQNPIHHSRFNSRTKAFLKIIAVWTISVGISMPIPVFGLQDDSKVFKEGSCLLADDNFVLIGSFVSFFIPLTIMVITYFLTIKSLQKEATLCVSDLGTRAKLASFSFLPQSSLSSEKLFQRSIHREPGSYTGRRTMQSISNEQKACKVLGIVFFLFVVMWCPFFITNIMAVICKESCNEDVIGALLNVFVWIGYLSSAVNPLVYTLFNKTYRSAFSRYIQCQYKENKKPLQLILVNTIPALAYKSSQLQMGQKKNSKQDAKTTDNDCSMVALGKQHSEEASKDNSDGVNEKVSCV
Chain of D(2) dopamine receptor (P14416 whole entry): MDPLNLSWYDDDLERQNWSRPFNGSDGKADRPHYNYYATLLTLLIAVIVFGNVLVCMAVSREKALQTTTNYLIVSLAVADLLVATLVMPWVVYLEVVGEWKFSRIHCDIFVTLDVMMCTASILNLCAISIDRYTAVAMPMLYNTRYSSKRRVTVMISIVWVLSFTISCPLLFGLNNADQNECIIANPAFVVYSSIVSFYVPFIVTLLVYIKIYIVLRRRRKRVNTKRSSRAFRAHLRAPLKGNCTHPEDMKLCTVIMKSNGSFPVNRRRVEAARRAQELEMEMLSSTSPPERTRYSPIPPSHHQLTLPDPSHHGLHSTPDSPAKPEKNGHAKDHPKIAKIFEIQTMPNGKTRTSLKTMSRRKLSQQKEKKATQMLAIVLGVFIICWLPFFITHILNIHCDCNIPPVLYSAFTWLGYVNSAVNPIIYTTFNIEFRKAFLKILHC
Chain of 5-hydroxytryptamine receptor 1D (P28221 whole entry): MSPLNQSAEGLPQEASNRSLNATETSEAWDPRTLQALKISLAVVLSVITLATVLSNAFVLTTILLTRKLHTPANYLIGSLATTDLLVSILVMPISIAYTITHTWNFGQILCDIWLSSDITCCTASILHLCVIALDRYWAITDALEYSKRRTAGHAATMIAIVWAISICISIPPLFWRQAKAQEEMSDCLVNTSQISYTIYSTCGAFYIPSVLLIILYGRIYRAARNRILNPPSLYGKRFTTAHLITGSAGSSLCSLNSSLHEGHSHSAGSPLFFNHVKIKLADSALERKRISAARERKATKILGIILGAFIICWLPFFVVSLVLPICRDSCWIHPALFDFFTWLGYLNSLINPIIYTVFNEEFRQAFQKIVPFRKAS
T2 sequence (P50406 whole entry): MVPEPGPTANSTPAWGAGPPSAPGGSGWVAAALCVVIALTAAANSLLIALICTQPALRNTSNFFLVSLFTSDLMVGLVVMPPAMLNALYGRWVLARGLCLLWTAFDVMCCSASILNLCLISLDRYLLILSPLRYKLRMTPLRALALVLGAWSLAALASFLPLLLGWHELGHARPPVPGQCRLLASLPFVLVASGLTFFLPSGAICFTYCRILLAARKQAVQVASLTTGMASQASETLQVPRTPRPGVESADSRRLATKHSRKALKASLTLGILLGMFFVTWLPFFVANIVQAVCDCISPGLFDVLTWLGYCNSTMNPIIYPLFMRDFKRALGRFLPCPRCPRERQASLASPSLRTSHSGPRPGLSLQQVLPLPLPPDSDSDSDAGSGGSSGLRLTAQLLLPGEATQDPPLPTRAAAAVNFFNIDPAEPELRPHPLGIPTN
Chain of D(3) dopamine receptor (P35462 whole entry): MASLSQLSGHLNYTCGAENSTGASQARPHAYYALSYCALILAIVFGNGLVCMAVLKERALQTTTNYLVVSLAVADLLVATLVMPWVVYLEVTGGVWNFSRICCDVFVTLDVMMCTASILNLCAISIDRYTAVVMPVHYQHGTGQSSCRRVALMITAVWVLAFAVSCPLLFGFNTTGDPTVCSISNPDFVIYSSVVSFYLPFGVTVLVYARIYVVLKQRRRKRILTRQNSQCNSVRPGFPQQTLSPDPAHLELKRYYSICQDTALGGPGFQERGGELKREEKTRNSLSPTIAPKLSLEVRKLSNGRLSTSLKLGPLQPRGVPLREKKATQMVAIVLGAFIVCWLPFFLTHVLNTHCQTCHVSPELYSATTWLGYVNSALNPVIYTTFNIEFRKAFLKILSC
Chain of 5-hydroxytryptamine receptor 7 (P34969 whole entry): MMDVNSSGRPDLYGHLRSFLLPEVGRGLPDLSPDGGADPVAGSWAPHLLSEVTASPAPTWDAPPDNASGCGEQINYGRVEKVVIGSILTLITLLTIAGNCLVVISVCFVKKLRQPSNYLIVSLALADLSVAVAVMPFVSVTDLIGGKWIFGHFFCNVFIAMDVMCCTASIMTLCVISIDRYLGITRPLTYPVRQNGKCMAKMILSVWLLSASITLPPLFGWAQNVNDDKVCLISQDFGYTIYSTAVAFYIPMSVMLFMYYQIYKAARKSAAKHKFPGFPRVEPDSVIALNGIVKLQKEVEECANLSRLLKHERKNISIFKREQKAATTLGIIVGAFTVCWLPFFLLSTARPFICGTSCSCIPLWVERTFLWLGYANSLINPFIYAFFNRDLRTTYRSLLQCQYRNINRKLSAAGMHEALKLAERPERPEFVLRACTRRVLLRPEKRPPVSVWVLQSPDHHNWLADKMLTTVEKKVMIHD

Compound | inhibition [1] [%] | Emax [2] [%] | inhibition [3] [%] | Ki [4] [nM] | Ki (D(4) dopamine receptor) [nM] | Ki [5] [nM] | Ki (D(2) dopamine receptor) [nM] | Ki [6] [nM] | Ki [7] [nM] | Ki [8] [nM] | Ki (D(3) dopamine receptor) [nM] | Ki [9] [nM] | Ki [10] [nM] | EC50 [11] [nM] | Affinity [12] [nM]
O=S(=O)(Cc1ccccc1I)Nc1ccc2[nH]cc(C[C@H]3CCCN3)c2c1 | 42 | 100 |  |  |  |  |  |  |  |  |  |  |  |  | 
O=S(=O)(Nc1ccc2[nH]cc(C[C@@H]3CCCN3)c2c1)c1ccc(F)cc1 |  |  | 74 |  |  |  |  |  |  |  |  |  |  |  | 
COc1ccc(S(=O)(=O)Nc2ccc3[nH]cc(C[C@@H]4CCCN4)c3c2)cc1 |  |  | 64 |  |  |  |  |  |  |  |  |  |  |  | 
CN1CCC[C@@H]1Cc1c[nH]c2ccc(NS(=O)(=O)c3ccccc3Cl)cc12 |  | 100 |  | 29.5 | > 5000 | 289 | > 2000 | 16 | 367 | 170 | > 1000 | 1 | 74 | 1.1 | 
COc1ccc2c(c1)c(CCN(C)C)cn2S(=O)(=O)c1ccccc1 |  |  |  |  |  |  |  |  |  |  |  |  |  |  | 16
CN1CCC[C@@H]1Cc1c[nH]c2ccc(NS(=O)(=O)c3cccc(Cl)c3)cc12 |  | 100 |  | 4.7 | > 5000 | 231 | > 2000 | 2.7 | 269 | 200 | 930 | 0.4 | 24 | 1.6 | 
O=S(=O)(Nc1ccc2[nH]cc(C[C@H]3CCCN3)c2c1)c1ccccc1Cl |  | 100 |  | > 1000 | > 5000 | 566 | > 5000 | 12.3 |  | 552 | > 5000 | 3 |  | 1.3 | 
